These results are taken from paper PMC9850729 (ACS Omega, 2023).

What all share (format): cell-based
In experiment [1] the test system is MCF-7 cells. The experiment is described as follows: Wound-healing assay. As to conditions: substance alone (peptide at IC50), n = 12.
Experiment [2] relates to MCF-7 cells. In words: MTT viability assay, MCF-7. The conditions noted are these: read-out: IC50 MCF-7, 2 h peptide treatment, 6.25-200 μg mL^–1, n = 3. A digest of the protocol: (§1)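 Cancer cells were cultured in supplemented RPMI-1640, seeded at 1×10^4 per well, adhered 12 h and synchronized 12 h in incomplete medium. Peptide was applied at 6.25–200 μg mL⁻¹ for 2 h, then MTT was added for 4 h, formazan dissolved in DMSO, and absorbance read at 575 nm; n = 3. Selectivity was taken as the IC₅₀ in MCF-12 cells, foreskin-derived primary fibroblasts or erythrocytes divided by the cancer-cell IC₅₀.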
On the technique in general: Tetrazolium dyes change colour on reduction, which living cells bring about.

Experiment [3] concerns MDA-MB-231 cells. In words: MTT viability assay, MDA-MB-231. The conditions noted are these: read-out: IC50 MDA-MB-231, 2 h peptide treatment, 6.25-200 μg mL^–1, n = 3. In outline: as §1

Molecules are shown by their SMILES. Residues, ends and D or L forms follow the SMILES beside them.

Consider `C[C@]12CC[C@@H]3c4ccc(O)cc4CC[C@H]3[C@@H]1CC[C@@H]2O` [estradiol], for which the wound area reduced entry in experiment [1] (MCF-7, 24 h after the wound) is on record as “about 20%”. For the same molecule, in experiment [1] (MCF-7, 48 h after the wound), the “wound area reduced (closure)” value worked out at 40%.

As for `N=C(N)NCCC[C@H](NC(=O)[C@H](CCCNC(=N)N)NC(=O)[C@H](Cc1c[nH]c2ccccc12)NC(=O)[C@H](CCC(N)=O)NC(=O)[C@H](Cc1c[nH]c2ccccc12)NC(=O)[C@H](CCCNC(=N)N)NC(=O)[C@H](Cc1c[nH]c2ccccc12)NC(=O)[C@H](CCC(N)=O)NC(=O)[C@H](Cc1c[nH]c2ccccc12)NC(=O)[C@H](CCCNC(=N)N)NC(=O)[C@@H](N)CCCNC(=N)N)C(N)=O` [RR-1-RR] (H-RRWQWRWQWRR-NH2), the values for the IC50 in experiment [2] and in experiment [3] were 58 µM and 67 µM, respectively.

On to `N=C(N)NCCC[C@H](NC(=O)[C@H](Cc1c[nH]c2ccccc12)NC(=O)[C@H](CCC(N)=O)NC(=O)[C@H](Cc1c[nH]c2ccccc12)NC(=O)[C@H](CCCNC(=N)N)NC(=O)[C@H](Cc1c[nH]c2ccccc12)NC(=O)[C@H](CCC(N)=O)NC(=O)[C@H](Cc1c[nH]c2ccccc12)NC(=O)[C@H](CCCNC(=N)N)NC(=O)[C@@H](N)CCCNC(=N)N)C(N)=O` [RR-1-R] (H-RRWQWRWQWR-NH2), for which the IC50 (usually the point on the concentration scale where inhibition reaches its midpoint) amounted to 68 µM in experiment [2] and 73 µM in experiment [3].
